Measured values pooled from the literature.
Each line is one published result; the experiments were not run side by side.
Effect on: cell growth or viability

O=C1CCP(c2ccccc2)CC1 — IC50 (PC-3; MTT; 72 h): 84.2 µM
COc1cc(C(=O)c2nc(-c3c[nH]c4ccccc34)c[nH]2)cc(OC)c1OC — IC50 (PC-3; MTS; 72 h): 0.0711 µM
CC(=N)S — IC50 (NIH3T3; 96 h): 109 µM
CC[C@H](C)[C@H](NC(=O)[C@H](CCCCN)NC(=O)[C@H](CCCNC(=N)N)NC(=O)[C@H](Cc1ccccc1)NC(=O)[C@H](CCCNC(=N)N)NC(=O)[C@H](CCCNC(=N)N)NC(=O)[C@H](CCCNC(=N)N)NC(=O)[C@H](Cc1ccccc1)NC(=O)[C@H](CCCCN)NC(=O)[C@H](CCCNC(=N)N)NC(=O)[C@H](CC(C)C)NC(=O)[C@@H](N)CCCNC(=N)N)C(=O)NCC(N)=O — IC50 (A549; MTT; 24 h): > 500 µM
COc1cc(C(=O)c2nc(-c3cccc4[nH]ccc34)c[nH]2)cc(OC)c1OC — IC50 (PC-3; MTS; 72 h): ~0.0013 µM
CC(C)C[C@H](NC(=O)[C@H](CCCCN)NC(=O)[C@H](Cc1c[nH]c2ccccc12)NC(=O)[C@H](CCCNC(=N)N)NC(=O)[C@H](CCCCN)NC(=O)[C@H](CC(C)C)NC(=O)[C@H](Cc1ccccc1)NC(=O)[C@H](CCCCN)NC(=O)[C@H](CCCCN)NC(=O)[C@H](CC(C)C)NC(=O)[C@H](CC(C)C)NC(=O)[C@H](CCCCN)NC(=O)[C@@H](N)CO)C(N)=O — IC50 (A549; MTT; 24 h): 26 µM
N.N.[Cl][Pt][Cl] — IC50 (A549; MTT; 48 h): 15.8 µM
N.N.[Cl][Pt][Cl] — IC50 (NIH3T3; 96 h; 3D culture): 33.8 µM
N.N.[Cl][Pt][Cl] — IC50 (WSU-NHL; ATP luminescence; 72 h): 1.18 µM
CC(C)C[C@H](NC(=O)[C@H](CCCCN)NC(=O)[C@H](Cc1c[nH]c2ccccc12)NC(=O)[C@H](Cc1c[nH]c2ccccc12)NC(=O)[C@H](CCCNC(=N)N)NC(=O)[C@H](Cc1c[nH]c2ccccc12)NC(=O)[C@H](Cc1c[nH]cn1)NC(=O)[C@@H](N)CCCNC(=N)N)C(=O)N[C@@H](Cc1c[nH]cn1)C(=O)N[C@@H](Cc1c[nH]c2ccccc12)C(=O)N[C@@H](CCCNC(=N)N)C(=O)N[C@@H](CCC(=O)O)C(=O)N[C@@H](Cc1c[nH]c2ccccc12)C(N)=O — IC50 (A549; MTT; 24 h): 71 µM
COc1cc(C(=O)c2nc(-c3cccc4occc34)c[nH]2)cc(OC)c1OC — IC50 (PC-3; MTS; 72 h): 0.0614 µM
CC(C)[C@H](NC(=O)[C@H](CCCCN)NC(=O)[C@H](Cc1c[nH]c2ccccc12)NC(=O)[C@H](Cc1c[nH]c2ccccc12)NC(=O)[C@H](CCCNC(=N)N)NC(=O)[C@H](Cc1c[nH]c2ccccc12)NC(=O)[C@H](CCCNC(=N)N)NC(=O)[C@@H](N)CCCNC(=N)N)C(=O)N[C@@H](Cc1c[nH]cn1)C(=O)N[C@@H](Cc1c[nH]c2ccccc12)C(=O)N[C@@H](Cc1c[nH]cn1)C(=O)N[C@@H](CCC(=O)O)C(=O)N[C@@H](Cc1c[nH]c2ccccc12)C(N)=O — IC50 (A549; MTT; 24 h): > 500 µM
C#CC[C@@H]1NC(=O)[C@@H](CCCNC(=N)N)NC(=O)[C@H]([C@@H](C)O)NC(=O)[C@@H](CCCN)NC(=O)[C@H](Cc2ccccc2)NC(=O)[C@@H](Cc2ccccc2)NC1=O — IC50 (A549; ATP luminescence): > 100 µM
CC(C)C[C@H](NC(=O)[C@@H](N)CCCNC(=N)N)C(=O)N[C@@H](CCCNC(=N)N)C(=O)N[C@@H](CCCCN)C(=O)N[C@@H](Cc1ccccc1)C(=O)N[C@@H](CCCNC(=N)N)C(=O)N[C@@H](CCCNC(=N)N)C(=O)N[C@@H](CCCNC(=N)N)C(=O)N[C@@H](Cc1ccccc1)C(=O)N[C@@H](CCCNC(=N)N)C(=O)N[C@@H](CCCCN)C(=O)N[C@@H](CCC(=O)O)C(=O)NCC(N)=O — IC50 (A549; MTT; 24 h): > 500 µM
O=[N+]([O-])c1ccc(NCCCCCCN=C=S)c2nonc12 — IC50 (PC-3; MTT; 24 h): 1 µM
